Measured values from ChEMBL document CHEMBL4196169 (J Med Chem, 2018).
Values after ≈ are worked out from the molar mass of the structure shown.

What was measured:
Mus musculus = test: Dose normalized AUClast in C57BL/6 mouse at 3 mg/kg, po; type: ADME, organism-based; conditions: in vivo
Outline: (§1)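 Compound dosed to male C57BL/6 mice (1 mg/kg i.v., 3 mg/kg p.o.) and Sprague-Dawley rats (2 mg/kg i.v., 3 mg/kg p.o.), non-fasted, in formulation A (HCl, PEG, solutol, PBS). Beagle dogs were fasted and given 1 mg/kg i.v. in formulation B (HCl, PEG300, solutol HS 15, citrate buffer) or 3 mg/kg p.o. as solid dispersion in 100% PBS (formulation C). Plasma PK parameters were derived.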

Rattus norvegicus [1] = test: Tlast in Sprague-Dawley rat at 2 mg/kg, iv; type: ADME, organism-based; conditions: in vivo
[2] = AUClast in Sprague-Dawley rat at 2 mg/kg, iv; type: ADME, organism-based; set-up: dose 2 mg/kg, route intravenous, time 0 - last; conditions: in vivo; outline: as §1
Rattus norvegicus [3] = test: Dose normalized AUClast in Sprague-Dawley rat at 2 mg/kg, iv; type: ADME, organism-based; conditions: in vivo; outline: as §1
[4] = Clearance in Sprague-Dawley rat at 2 mg/kg, iv; type: ADME, organism-based; conditions: in vivo; outline: as §1
[5] = Volume of distribution at steady state in Sprague-Dawley rat at 2 mg/kg, iv; type: ADME, organism-based; conditions: in vivo, read-out: Vdss
[6] = Apparent terminal half life in Sprague-Dawley rat at 2 mg/kg, iv; type: ADME, organism-based; conditions: in vivo, read-out: betat1/2(app) (converted); outline: as §1
[7] = Tmax in Sprague-Dawley rat at 3 mg/kg, po; type: ADME, organism-based; conditions: in vivo
Rattus norvegicus [8] = test: Tlast in Sprague-Dawley rat at 3 mg/kg, po; type: ADME, organism-based; conditions: in vivo
[9] = Cmax in Sprague-Dawley rat at 3 mg/kg, po; type: ADME, organism-based; set-up: dose 3 mg/kg, route oral; conditions: in vivo; outline: as §1
[10] = AUClast in Sprague-Dawley rat at 3 mg/kg, po; type: ADME, organism-based; set-up: dose 3 mg/kg, route oral, time 0 - last; conditions: in vivo; outline: as §1
Rattus norvegicus [11] = test: Dose normalized AUClast in Sprague-Dawley rat at 3 mg/kg, po; type: ADME, organism-based; conditions: in vivo; outline: as §1
Rattus norvegicus [12] = test: Dose normalized Cmax in Sprague-Dawley rat at 3 mg/kg, po; type: ADME, organism-based; conditions: in vivo; outline: as §1
Canis familiaris [13] = test: Tlast in Beagle dog at 1 mg/kg, iv; type: ADME, organism-based, Canis lupus familiaris; conditions: in vivo
[14] = AUClast in Beagle dog at 1 mg/kg, iv; type: ADME, organism-based, Canis lupus familiaris; set-up: dose 1 mg/kg, route intravenous, time 0 - last; conditions: in vivo; outline: as §1
Canis familiaris [15] = test: Dose normalized AUClast in Beagle dog at 1 mg/kg, iv; type: ADME, organism-based, Canis lupus familiaris; conditions: in vivo; outline: as §1
[16] = Clearance in Beagle dog at 1 mg/kg, iv; type: ADME, organism-based, Canis lupus familiaris; conditions: in vivo; outline: as §1
[17] = Volume of distribution at steady state in Beagle dog at 1 mg/kg, iv; type: ADME, organism-based, Canis lupus familiaris; conditions: in vivo, read-out: Vdss
[18] = Apparent terminal half life in Beagle dog at 1 mg/kg, iv; type: ADME, organism-based, Canis lupus familiaris; conditions: in vivo, read-out: betat1/2(app) (converted); outline: as §1
[19] = Oral bioavailability in Sprague-Dawley rat at 3 mg/kg; type: ADME, organism-based; conditions: in vivo
[20] = Tmax in Beagle dog at 3 mg/kg, po; type: ADME, organism-based, Canis lupus familiaris; conditions: in vivo
Canis familiaris [21] = test: Tlast in Beagle dog at 3 mg/kg, po; type: ADME, organism-based, Canis lupus familiaris; conditions: in vivo
[22] = Cmax in Beagle dog at 3 mg/kg, po; type: ADME, organism-based, Canis lupus familiaris; set-up: dose 3 mg/kg, route oral; conditions: in vivo; outline: as §1
Canis familiaris [23] = test: Dose normalized Cmax in Beagle dog at 3 mg/kg, po; type: ADME, organism-based, Canis lupus familiaris; conditions: in vivo; outline: as §1
[24] = AUClast in Beagle dog at 3 mg/kg, po; type: ADME, organism-based, Canis lupus familiaris; set-up: dose 3 mg/kg, time 0 - last, route oral; conditions: in vivo; outline: as §1
Canis familiaris [25] = test: Dose normalized AUClast in Beagle dog at 3 mg/kg, po; type: ADME, organism-based, Canis lupus familiaris; conditions: in vivo; outline: as §1
[26] = Oral bioavailability in Beagle dog at 3 mg/kg; type: ADME, organism-based, Canis lupus familiaris; conditions: in vivo
[27] = Plasma concentration in nude mouse xenografted with human KCL22 cells at 7.5 mg/kg, po administered as solid dispersion measured after 2 hrs post first dose; type: ADME, organism-based
[28] = Plasma concentration in nude mouse xenografted with human KCL22 cells at 7.5 mg/kg, po administered as solid dispersion measured after 7 hrs post first dose; type: ADME, organism-based
[29] = Drug level in tumor of nude mouse xenografted with human KCL22 cells at 7.5 mg/kg, po administered as solid dispersion measured after 2 hrs post first dose; type: ADME, organism-based, Neoplasm; conditions: read-out: Drug uptake
[30] = Drug level in tumor of nude mouse xenografted with human KCL22 cells at 7.5 mg/kg, po administered as solid dispersion measured after 7 hrs post first dose; type: ADME, organism-based, Neoplasm; conditions: read-out: Drug uptake
[31] = Solubility of the compound in SGF at pH 2 compound administered as solid dispersion measured after 120 mins; type: physicochemical
[32] = Solubility of the compound in FaSSIF at pH 6.5 compound administered as solid dispersion measured after 15 mins; type: physicochemical
[33] = Solubility of the compound in FeSSIF at pH 5.8 compound administered as solid dispersion; type: physicochemical
[34] = Lipophilicity, log p of the compound by titration method; type: physicochemical; conditions: octanol/water

Compound: O=C(Nc1ccc(OC(F)(F)Cl)cc1)c1cnc(N2CC[C@@H](O)C2)c(-c2ccn[nH]2)c1 [ASCIMINIB]
- AUClast/dose (Mus musculus): 283 ng·h/mL/mg/kg
- Tlast (Rattus norvegicus [1]): 7 h
- AUC(0-t) [2]: 1890 ng·h/mL
- AUClast/dose (Rattus norvegicus [3]): 944 ng·h/mL/mg/kg
- clearance [4]: 16.3 mL/min/kg
- Vd [5]: 2.2 L/kg
- half-life [6]: 2.7 h
- Tmax [7]: 4 h
- Tlast (Rattus norvegicus [8]): 7 h
- Cmax [9]: 60 ng/mL
- AUC(0-t) [10]: 268 ng·h/mL
- AUClast/dose (Rattus norvegicus [11]): 89 ng·h/mL/mg/kg
- Cmax/dose (Rattus norvegicus [12]): 20 ng/mL/(mg/kg)
- Tlast (Canis familiaris [13]): 24 h
- AUC(0-t) [14]: 2810 ng·h/mL
- AUClast/dose (Canis familiaris [15]): 2812 ng·h/mL/mg/kg
- clearance [16]: 6 mL/min/kg
- Vd [17]: 1 L/kg
- half-life [18]: 3.7 h
- bioavailability [19]: 9%
- Tmax [20]: 0.5 to 1 h
- Tlast (Canis familiaris [21]): 24 h
- Cmax [22]: 1260 ng/mL
- Cmax/dose (Canis familiaris [23]): 419 ng/mL/(mg/kg)
- AUC(0-t) [24]: 5550 ng·h/mL
- AUClast/dose (Canis familiaris [25]): 1851 ng·h/mL/mg/kg
- bioavailability [26]: 66%
- concentration at 2 h [27]: 1170 nM
- concentration at 7 h [28]: 220 nM
- concentration at 2 h [29]: 580 nM
- concentration at 7 h [30]: 350 nM
- solubility at 2 h [31]: 3000 µg/mL (≈ 6670 µM)
- solubility at […] [32]: 260 µg/mL (≈ 578 µM)
- solubility [33]: 625 µg/mL (≈ 1390 µM)
- logP [34]: 4.1
